From ChEMBL document CHEMBL1152988, “Mutated response regulator graR is responsible for phenotypic conversion of Staphylococcus aureus from heterogeneous vancomycin-intermediate resistance to vancomycin-intermediate resistance” (2008)
In brackets after ≈: the same amount, converted by molar mass.

How the values were obtained:
Staphylococcus aureus [1] = test: Antibacterial activity against heterogeneous vancomycin-intermediate Staphylococcus aureus Mu3 harboring shuttle vector pYT3 after 48 hrs by agar dilution method; type: functional; conditions: Mu3, 48 h
In short: (§1)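 Host carries shuttle vector pYT3, either empty or carrying PCR-cloned graR (SA0614) from N315 (intact) or Mu50 (N197S mutant), introduced by electroporation and sequence-verified. MICs were determined by agar dilution per CLSI, with vancomycin MIC in BHI agar. Glycopeptides and daptomycin were tested at 1-mg/liter linear steps, oxacillin by twofold dilutions. Plates were read at 24 h and 48 h.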

Staphylococcus aureus [2] = test: Antibacterial activity against mutated graR gene knockout heterogeneous vancomycin-intermediate Staphylococcus aureus Mu3 after 24 hrs by agar dilution method; type: functional; conditions: Mu3, 24 h
In short: (§2)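 Agar dilution MICs per CLSI, with vancomycin MIC in BHI agar. Vancomycin, teicoplanin and daptomycin were tested at linear 1-mg/liter concentration steps; oxacillin was tested by twofold dilutions. Plates were read at 24 h and again at 48 h so a slow-growing resistant subpopulation would not be missed. graSR-null mutants were made by allelic exchange, replacing graSR with a cat cassette.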

Staphylococcus aureus [3] = test: Antibacterial activity against graSR gene knockout vancomycin-susceptible Staphylococcus aureus N315 after 24 hrs by agar dilution method; type: functional; conditions: N315, 24 h; in short: as §2
Staphylococcus aureus [4] = test: Antibacterial activity against heterogeneous vancomycin-intermediate Staphylococcus aureus Mu3 harboring intact graR gene after 48 hrs by agar dilution method; type: functional; conditions: Mu3, 48 h; in short: as §1
Staphylococcus aureus [5] = test: Antibacterial activity against vancomycin-susceptible Staphylococcus aureus N315 harboring shuttle vector pYT3 after 48 hrs by agar dilution method; type: functional; conditions: N315, 48 h; in short: as §1
Staphylococcus aureus [6] = test: Antibacterial activity against heterogeneous vancomycin-intermediate Staphylococcus aureus Mu3 harboring shuttle vector pYT3 after 24 hrs by agar dilution method; type: functional; conditions: Mu3, 24 h; in short: as §1
Staphylococcus aureus [7] = test: Antibacterial activity against vancomycin-susceptible Staphylococcus aureus N315 harboring mutated graR gene after 48 hrs by agar dilution method; type: functional; conditions: N315, 48 h; in short: as §1
Staphylococcus aureus [8] = test: Antibacterial activity against graSR gene knockout heterogeneous vancomycin-intermediate Staphylococcus aureus Mu3 after 48 hrs by agar dilution method; type: functional; conditions: Mu3, 48 h; in short: as §2
Staphylococcus aureus [9] = test: Antibacterial activity against heterogeneous vancomycin-intermediate Staphylococcus aureus Mu3 harboring mutated graR gene after 48 hrs by agar dilution method; type: functional; conditions: Mu3, 48 h; in short: as §1
Staphylococcus aureus [10] = test: Antibacterial activity against mutated graR gene knockout vancomycin-susceptible Staphylococcus aureus N315 after 48 hrs by agar dilution method; type: functional; conditions: N315, 48 h; in short: as §2
Staphylococcus aureus [11] = test: Antibacterial activity against heterogeneous vancomycin-intermediate Staphylococcus aureus Mu3 after 48 hrs by agar dilution method; type: functional; conditions: Mu3, 48 h; in short: as §2
Staphylococcus aureus [12] = test: Antibacterial activity against vancomycin-susceptible Staphylococcus aureus N315 after 24 hrs by agar dilution method; type: functional; conditions: N315, 24 h; in short: as §2
Staphylococcus aureus [13] = test: Antibacterial activity against vancomycin-susceptible Staphylococcus aureus N315 harboring intact graR gene after 48 hrs by agar dilution method; type: functional; conditions: N315, 48 h; in short: as §1
Staphylococcus aureus [14] = test: Antibacterial activity against heterogeneous vancomycin-intermediate Staphylococcus aureus Mu3 harboring mutated graR gene after 24 hrs by agar dilution method; type: functional; conditions: Mu3, 24 h; in short: as §1
Staphylococcus aureus [15] = test: Antibacterial activity against graSR gene knockout heterogeneous vancomycin-intermediate Staphylococcus aureus Mu3 after 24 hrs by agar dilution method; type: functional; conditions: Mu3, 24 h; in short: as §2
Staphylococcus aureus [16] = test: Antibacterial activity against mutated graR gene knockout vancomycin-susceptible Staphylococcus aureus N315 after 24 hrs by agar dilution method; type: functional; conditions: N315, 24 h; in short: as §2
Staphylococcus aureus [17] = test: Antibacterial activity against vancomycin-intermediate Staphylococcus aureus Mu50 after 24 hrs by agar dilution method; type: functional; conditions: Mu50, 24 h; in short: as §2
Staphylococcus aureus [18] = test: Antibacterial activity against vancomycin-susceptible Staphylococcus aureus N315 harboring intact graR gene after 24 hrs by agar dilution method; type: functional; conditions: N315, 24 h; in short: as §1
Staphylococcus aureus [19] = test: Antibacterial activity against vancomycin-susceptible Staphylococcus aureus N315 harboring shuttle vector pYT3 after 24 hrs by agar dilution method; type: functional; conditions: N315, 24 h; in short: as §1
Staphylococcus aureus [20] = test: Antibacterial activity against mutated graSR gene knockout vancomycin-susceptible Staphylococcus aureus N315 after 24 hrs by agar dilution method; type: functional; conditions: N315, 24 h; in short: as §2
Staphylococcus aureus [21] = test: Antibacterial activity against mutated graR gene knockout heterogeneous vancomycin-intermediate Staphylococcus aureus Mu3 after 48 hrs by agar dilution method; type: functional; conditions: Mu3, 48 h; in short: as §2
Staphylococcus aureus [22] = test: Antibacterial activity against mutated graSR gene knockout vancomycin-susceptible Staphylococcus aureus N315 after 48 hrs by agar dilution method; type: functional; conditions: N315, 48 h; in short: as §2
Staphylococcus aureus [23] = test: Antibacterial activity against vancomycin-intermediate Staphylococcus aureus Mu50 after 48 hrs by agar dilution method; type: functional; conditions: Mu50, 48 h; in short: as §2
Staphylococcus aureus [24] = test: Antibacterial activity against graSR gene knockout vancomycin-susceptible Staphylococcus aureus N315 after 48 hrs by agar dilution method; type: functional; conditions: N315, 48 h; in short: as §2
Staphylococcus aureus [25] = test: Antibacterial activity against heterogeneous vancomycin-intermediate Staphylococcus aureus Mu3 harboring intact graR gene after 24 hrs by agar dilution method; type: functional; conditions: Mu3, 24 h; in short: as §1
Staphylococcus aureus [26] = test: Antibacterial activity against heterogeneous vancomycin-intermediate Staphylococcus aureus Mu3 after 24 hrs by agar dilution method; type: functional; conditions: Mu3, 24 h; in short: as §2
Staphylococcus aureus [27] = test: Antibacterial activity against vancomycin-susceptible Staphylococcus aureus N315 after 48 hrs by agar dilution method; type: functional; conditions: N315, 48 h; in short: as §2
Staphylococcus aureus [28] = test: Antibacterial activity against vancomycin-susceptible Staphylococcus aureus N315 harboring mutated graR gene after 24 hrs by agar dilution method; type: functional; conditions: N315, 24 h; in short: as §1
Staphylococcus aureus [29] = test: Antibacterial activity against vancomycin-susceptible Staphylococcus aureus N315 harboring complement system vraSR by agar dilution method

| Compound | MIC (Staphylococcus aureus [1]) [µg/mL] | MIC (Staphylococcus aureus [2]) [µg/mL] | MIC (Staphylococcus aureus [3]) [µg/mL] | MIC (Staphylococcus aureus [4]) [µg/mL] | MIC (Staphylococcus aureus [5]) [µg/mL] | MIC (Staphylococcus aureus [6]) [µg/mL] | MIC (Staphylococcus aureus [7]) [µg/mL] | MIC (Staphylococcus aureus [8]) [µg/mL] | MIC (Staphylococcus aureus [9]) [µg/mL] | MIC (Staphylococcus aureus [10]) [µg/mL] | MIC (Staphylococcus aureus [11]) [µg/mL] | MIC (Staphylococcus aureus [12]) [µg/mL] | MIC (Staphylococcus aureus [13]) [µg/mL] | MIC (Staphylococcus aureus [14]) [µg/mL] | MIC (Staphylococcus aureus [15]) [µg/mL] | MIC (Staphylococcus aureus [16]) [µg/mL] | MIC (Staphylococcus aureus [17]) [µg/mL] | MIC (Staphylococcus aureus [18]) [µg/mL] | MIC (Staphylococcus aureus [19]) [µg/mL] | MIC (Staphylococcus aureus [23]) [µg/mL] | other results |
| --- | --- | --- | --- | --- | --- | --- | --- | --- | --- | --- | --- | --- | --- | --- | --- | --- | --- | --- | --- | --- | --- |
| CCCCCCCCCC(=O)N[C@@H](Cc1c[nH]c2ccccc12)C(=O)N[C@H](CC(N)=O)C(=O)N[C@@H](CC(=O)O)C(=O)N[C@@H]1C(=O)NCC(=O)N[C@@H](CCCN)C(=O)N[C@@H](CC(=O)O)C(=O)N[C@H](C)C(=O)N[C@@H](CC(=O)O)C(=O)NCC(=O)N[C@H](CO)C(=O)N[C@@H]([C@H](C)CC(=O)O)C(=O)N[C@@H](CC(=O)c2ccccc2N)C(=O)O[C@@H]1C | 2 (≈ 1.23 µM) | 3 (≈ 1.85 µM) | 0.5 (≈ 0.309 µM) | 3 (≈ 1.85 µM) | 0.5 (≈ 0.309 µM) | 1 (≈ 0.617 µM) | 1 (≈ 0.617 µM) | 0.5 (≈ 0.309 µM) | 3 (≈ 1.85 µM) | 1 (≈ 0.617 µM) | 1 (≈ 0.617 µM) | 0.5 (≈ 0.309 µM) | 0.5 (≈ 0.309 µM) | 3 (≈ 1.85 µM) | 0.5 (≈ 0.309 µM) | 1 (≈ 0.617 µM) | 3 (≈ 1.85 µM) | 0.5 (≈ 0.309 µM) | 0.5 (≈ 0.309 µM) | 3 (≈ 1.85 µM) | MIC (Staphylococcus aureus [20]): 1 µg/mL (≈ 0.617 µM); MIC (Staphylococcus aureus [21]): 3 µg/mL (≈ 1.85 µM); MIC (Staphylococcus aureus [22]): 1 µg/mL (≈ 0.617 µM); MIC (Staphylococcus aureus [24]): 0.5 µg/mL (≈ 0.309 µM); MIC (Staphylococcus aureus [25]): 3 µg/mL (≈ 1.85 µM); MIC (Staphylococcus aureus [26]): 1 µg/mL (≈ 0.617 µM); MIC (Staphylococcus aureus [27]): 0.5 µg/mL (≈ 0.309 µM); MIC (Staphylococcus aureus [28]): 1 µg/mL (≈ 0.617 µM) |
| Cc1onc(-c2ccccc2)c1C(=O)N[C@@H]1C(=O)N2[C@@H]1SC(C)(C)[C@@H]2C(=O)O [OXACILLIN] | > 1020 | 1020 (≈ 2550 µM) | 4 (≈ 9.96 µM) | 1020 (≈ 2550 µM) | 4 (≈ 9.96 µM) | 1020 (≈ 2550 µM) | 0.25 (≈ 0.623 µM) | 1020 (≈ 2550 µM) | 1020 (≈ 2550 µM) | 4 (≈ 9.96 µM) | > 1020 | 2 (≈ 4.98 µM) | 1 (≈ 2.49 µM) | 1020 (≈ 2550 µM) | 1020 (≈ 2550 µM) | 2 (≈ 4.98 µM) | 512 (≈ 1280 µM) | 0.5 (≈ 1.25 µM) | 4 (≈ 9.96 µM) | 512 (≈ 1280 µM) | MIC (Staphylococcus aureus [20]): 0.5 µg/mL (≈ 1.25 µM); MIC (Staphylococcus aureus [21]): 1020 µg/mL (≈ 2550 µM); MIC (Staphylococcus aureus [22]): 0.5 µg/mL (≈ 1.25 µM); MIC (Staphylococcus aureus [24]): 16 µg/mL (≈ 39.9 µM); MIC (Staphylococcus aureus [25]): 1020 µg/mL (≈ 2550 µM); MIC (Staphylococcus aureus [26]): 1020 µg/mL (≈ 2550 µM); MIC (Staphylococcus aureus [27]): 8 µg/mL (≈ 19.9 µM); MIC (Staphylococcus aureus [28]): 0.25 µg/mL (≈ 0.623 µM) |
| CN[C@H](CC(C)C)C(=O)N[C@H]1C(=O)N[C@@H](CC(N)=O)C(=O)N[C@H]2C(=O)N[C@H]3C(=O)N[C@H](C(=O)N[C@H](C(=O)O)c4cc(O)cc(O)c4-c4cc3ccc4O)[C@H](O)c3ccc(c(Cl)c3)Oc3cc2cc(c3O[C@@H]2O[C@H](CO)[C@@H](O)[C@H](O)[C@H]2O[C@H]2C[C@](C)(N)[C@H](O)[C@H](C)O2)Oc2ccc(cc2Cl)[C@H]1O [VANCOMYCIN] |  | 3 (≈ 2.07 µM) |  |  |  |  |  |  |  |  |  |  |  |  |  |  |  |  |  | 8 (≈ 5.52 µM) | MIC (Staphylococcus aureus [29]): ≥ 4 µg/mL |
